Measurements from ChEMBL document CHEMBL1126792, “Structure-activity relationships of beta-D-(2S,5R)- and alpha-D-(2S,5S)-1,3-oxathiolanyl nucleosides as potential anti-HIV agents” (J Med Chem, 1993).

Experiments:
[1] = test system: Human immunodeficiency virus 1; assay: Inhibition of cell growth against HIV-1 infected PBM (Human peripheral blood mononuclear) cells; assay type: functional, organism-based
Procedure, shortened: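 Growth of human PBM cells measured in cytotoxicity assay; IC50 = concentration giving 50% inhibition of cell growth; mean of triplicate values, calculated by the median method.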

[2] = test system: Human immunodeficiency virus 1; assay: Concentration required for antiviral activity in PBMC (human peripheral blood mononuclear cells) infected with HIV-1 strain LAV; assay type: functional, organism-based
Procedure, shortened: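 Human PBM cells infected with HIV-1 strain LAV. EC50 is the concentration giving 50% inhibition of virus production, measured as reverse transcriptase (RT) levels in culture supernatant. Values are the mean of triplicates, calculated by the median method.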

Vero = assay: Inhibition of cell growth in vero cells; assay type: functional, cell-based; settings: Chlorocebus sabaeus
Procedure, shortened: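 Vero cell cytotoxicity assay; IC50 = concentration giving 50% inhibition of cell growth; mean of triplicate values, calculated by the median method.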

[3] = Human immunodeficiency virus 1, PBMC

Nc1nc(=O)n([C@@H]2CS[C@@H](CO)O2)cc1I
IC50 [1]: > 100 µM
EC50 [2, 3]: 0.28 µM
IC50 (Vero): > 100 µM

Nc1nc(F)nc2c1ncn2[C@@H]1CS[C@@H](CO)O1
IC50 [1]: > 100 µM
EC50 [2, 3]: 61.9 µM
IC50 (Vero): 45.4 µM

Nc1ccn([C@@H]2CS[C@H](CO)O2)c(=O)n1 [LAMIVUDINE]
IC50 [1]: > 100 µM
EC50 ([2]; pbmc): 0.0018 µM
IC50 (Vero): > 100 µM

OC[C@H]1O[C@@H](n2cnc3c(Cl)ncnc32)CS1
IC50 [1]: > 100 µM
EC50 [2, 3]: 0.48 µM
IC50 (Vero): 46.5 µM

O=c1ccn([C@H]2CS[C@@H](CO)O2)c(=O)[nH]1
IC50 [1]: > 100 µM
EC50 [2, 3]: 94.7 µM
IC50 (Vero): > 100 µM

Nc1nc(=O)n([C@H]2CS[C@@H](CO)O2)cc1Cl
IC50 [1]: > 100 µM
EC50 [2, 3]: 0.28 µM
IC50 (Vero): > 100 µM

Nc1nc(O)c2ncn([C@@H]3CS[C@@H](CO)O3)c2n1
IC50 [1]: > 100 µM
EC50 [2, 3]: 7.62 µM
IC50 (Vero): 63.6 µM

Nc1ccn([C@H]2CO[C@@H](CO)O2)c(=O)n1
EC50 [2, 3]: 0.016 µM

Cc1cn([C@@H]2CS[C@@H](CO)O2)c(=O)nc1N
IC50 [1]: > 100 µM
EC50 [2, 3]: > 100 µM
IC50 (Vero): > 100 µM

O=c1[nH]c(=O)n([C@H]2CS[C@@H](CO)O2)cc1Br
IC50 [1]: > 100 µM
EC50 [2, 3]: > 100 µM
IC50 (Vero): > 100 µM

Nc1nc(Cl)c2ncn([C@@H]3CS[C@@H](CO)O3)c2n1
IC50 [1]: > 100 µM
EC50 [2, 3]: 5.6 µM
IC50 (Vero): > 100 µM

O=c1[nH]c(=O)n([C@H]2CS[C@@H](CO)O2)cc1F
IC50 [1]: > 100 µM
EC50 [2, 3]: 6.3 µM
IC50 (Vero): > 100 µM

Nc1ncnc2c1ncn2[C@H]1CS[C@@H](CO)O1
IC50 [1]: > 100 µM
EC50 [2, 3]: 0.28 µM
IC50 (Vero): > 100 µM

Nc1nc(=O)n([C@H]2CS[C@@H](CO)O2)cc1F
IC50 [1]: > 100 µM
EC50 [2, 3]: 0.38 µM
IC50 (Vero): > 100 µM

Nc1nc2c(ncn2[C@H]2CO[C@@H](CO)O2)c(=O)[nH]1
EC50 [2, 3]: 0.03 µM

OC[C@H]1O[C@@H](n2cnc3c(O)ncnc32)CS1
IC50 [1]: > 100 µM
EC50 [2, 3]: 0.05 µM
IC50 (Vero): > 100 µM

Cc1cn([C@H]2C[C@H](N=[N+]=[N-])[C@@H](CO)O2)c(=O)[nH]c1=O [ZIDOVUDINE]
IC50 [1]: > 100 µM
EC50 [2, 3]: 0.004 µM
IC50 (Vero): > 100 µM

O=c1[nH]c(=O)n([C@H]2CS[C@@H](CO)O2)cc1Cl
IC50 [1]: > 100 µM
EC50 [2, 3]: 30.4 µM
IC50 (Vero): > 100 µM

Nc1nc(=O)n([C@@H]2CS[C@@H](CO)O2)cc1F
IC50 [1]: > 100 µM
EC50 [2, 3]: 77.5 µM
IC50 (Vero): > 100 µM

Nc1nc(=O)n([C@H]2CS[C@@H](CO)O2)cc1I
IC50 [1]: > 100 µM
EC50 [2, 3]: 1.9 µM
IC50 (Vero): > 100 µM

O=c1[nH]c(=O)n([C@@H]2CS[C@@H](CO)O2)cc1Cl
IC50 [1]: > 100 µM
EC50 [2, 3]: > 100 µM
IC50 (Vero): > 100 µM

Nc1nc(F)nc2c1ncn2[C@H]1CS[C@@H](CO)O1
IC50 [1]: > 100 µM
EC50 [2, 3]: 2.8 µM
IC50 (Vero): 5.6 µM

Cc1cn([C@H]2CS[C@@H](CO)O2)c(=O)[nH]c1=O
IC50 [1]: > 100 µM
EC50 [2, 3]: 11.6 µM
IC50 (Vero): > 100 µM

Nc1nc(=O)n([C@H]2CS[C@@H](CO)O2)cc1Br
IC50 [1]: > 100 µM
EC50 [2, 3]: 0.012 µM
IC50 (Vero): > 100 µM

Nc1ncnc2c1ncn2[C@@H]1CS[C@@H](CO)O1
IC50 [1]: > 100 µM
EC50 [2, 3]: 11.9 µM
IC50 (Vero): > 100 µM

Nc1ccn([C@@H]2CS[C@@H](CO)O2)c(=O)n1
IC50 [1]: > 100 µM
EC50 [2, 3]: > 100 µM
IC50 (Vero): > 100 µM

Nc1nc(O)c2ncn([C@H]3CS[C@@H](CO)O3)c2n1
IC50 [1]: > 100 µM
EC50 [2, 3]: 0.83 µM
IC50 (Vero): > 100 µM

Nc1nc(Cl)c2ncn([C@H]3CS[C@@H](CO)O3)c2n1 (racemic)
IC50 [1]: > 100 µM
EC50 [2, 3]: 0.52 µM
IC50 (Vero): > 100 µM

CNc1ncnc2c1ncn2[C@H]1CS[C@@H](CO)O1
IC50 [1]: > 100 µM
EC50 [2, 3]: 1.1 µM
IC50 (Vero): > 100 µM

Cc1cn([C@H]2CS[C@@H](CO)O2)c(=O)nc1N
IC50 [1]: > 100 µM
EC50 [2, 3]: 0.172 µM
IC50 (Vero): > 100 µM

O=c1[nH]c(=O)n([C@H]2CS[C@@H](CO)O2)cc1I
IC50 [1]: > 100 µM
EC50 [2, 3]: 29.3 µM
IC50 (Vero): > 100 µM

Nc1nc(=O)n([C@@H]2CS[C@@H](CO)O2)cc1Cl
IC50 [1]: > 100 µM
EC50 [2, 3]: > 100 µM
IC50 (Vero): 31.2 µM

O=c1[nH]c(=O)n([C@@H]2CS[C@@H](CO)O2)cc1I
IC50 [1]: > 100 µM
EC50 [2, 3]: 112 µM
IC50 (Vero): > 100 µM

OC[C@H]1O[C@H](n2cnc3c(O)ncnc32)CS1
IC50 [1]: > 100 µM
EC50 [2, 3]: > 100 µM
IC50 (Vero): > 100 µM

O=c1[nH]c(=O)n([C@@H]2CS[C@@H](CO)O2)cc1Br
IC50 [1]: > 100 µM
EC50 [2, 3]: > 100 µM
IC50 (Vero): > 100 µM

Cc1cn([C@@H]2CS[C@@H](CO)O2)c(=O)[nH]c1=O
IC50 [1]: > 100 µM
EC50 [2, 3]: > 100 µM
IC50 (Vero): > 100 µM

CNc1ncnc2c1ncn2[C@@H]1CS[C@@H](CO)O1
IC50 [1]: > 100 µM
EC50 [2, 3]: 11.7 µM
IC50 (Vero): > 100 µM

OC[C@H]1O[C@H](n2cnc3c(Cl)ncnc32)CS1
IC50 [1]: > 100 µM
EC50 [2, 3]: 2.7 µM
IC50 (Vero): 86.1 µM

Nc1nc(=O)n([C@@H]2CS[C@@H](CO)O2)cc1Br
IC50 [1]: > 100 µM
EC50 [2, 3]: > 100 µM
IC50 (Vero): > 100 µM
